# CYP2C9 inhib – blockers of cytochrome P450 2C9 activity – biochemical, luminescence, ADME assay, primary screen; CYP2C9 Supersomes, luciferin-H conversion; inhibition, % at 5 µM; hit rate 20% among 96,000; AID 777, 2007;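 active means blocking of liver enzyme CYP2C9 beyond about 50% at 5 µM, limit read from the data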
# CYP2C19 activ – human CYP2C19 activators, primary screen, biochemical, luminescence. Cytochrome P450 2C19 (Homo sapiens), P33261. recombinant CYP2C19, luciferin-H EGE luminescence; active compounds read high; 0 = fully inhibited enzyme, 1 = untreated enzyme. activation factor at 5 µM. 96,000 tested, under 10 active;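 active means activation factor of at least 2 at 5 µM in the primary screen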;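 further: 0 = wells with 2.5 mM tranylcypromine and 1 = vehicle-only wells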
# Target sequence (P33261 whole entry, looked up): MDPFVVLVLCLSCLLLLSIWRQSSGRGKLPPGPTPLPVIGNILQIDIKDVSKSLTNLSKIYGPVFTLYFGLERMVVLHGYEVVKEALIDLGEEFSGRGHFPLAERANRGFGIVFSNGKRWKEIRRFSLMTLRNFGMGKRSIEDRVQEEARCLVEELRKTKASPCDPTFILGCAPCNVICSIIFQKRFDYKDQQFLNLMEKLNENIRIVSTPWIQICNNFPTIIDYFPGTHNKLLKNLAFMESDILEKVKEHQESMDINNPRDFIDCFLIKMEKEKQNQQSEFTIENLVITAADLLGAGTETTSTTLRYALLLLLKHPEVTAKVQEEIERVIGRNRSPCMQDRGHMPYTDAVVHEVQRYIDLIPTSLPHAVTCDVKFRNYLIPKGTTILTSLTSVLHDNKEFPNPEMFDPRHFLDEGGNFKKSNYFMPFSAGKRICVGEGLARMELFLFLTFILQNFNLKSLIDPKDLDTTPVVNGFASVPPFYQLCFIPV
# CYP2C19 inh – blockers of cytochrome P450 2C19 activity – biochemical, luminescence, ADME assay, primary screen; P33261; inhibition, % at 5 µM; CYP2C19 Supersomes, luciferin-H EGE luminescence, 30 min; hit rate 21% among 96,000;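 active means CYP2C19 inhibition above a set limit at 5 µM in the primary screen, cut at about 50% in these data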;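 further: plate controls were negative control wells for no effect and 2.5 mM tranylcypromine positive control for full effect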
# Cav3 T inh – Cav3.2 calcium influx blockers – cell-based, Fluo-4 calcium fluorescence, FDSS, MLSMR library, primary screen; Voltage-dependent T-type calcium channel subunit alpha-1H (Homo sapiens), O95180; Cav3.2-expressing cells; active compounds read low; B-score at 10 µM; hit rate 4% among 100,000;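 active means single-dose well whose peak fluorescence ratio is a statistical outlier from its plate by either plate-standardised score or position-corrected B-score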
# CYP2C9 activ – human CYP2C9 activators, primary screen, biochemical, luminescence; Cytochrome P450 2C9 (Homo sapiens), P11712; recombinant CYP2C9, luciferin-H conversion; active compounds read high; factor 1 = untreated enzyme, 0 = blocked; activation factor at 5 µM; hit rate 1.4% among 96,000;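 active means activation factor of 2 or more for CYP2C9 at a 5 µM dose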;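 further: 0 = sulfaphenazole-blocked wells and 1 = vehicle-only wells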
# Rev-RRE block – HIV-1 Rev-RRE binding inhibitors, primary screen, biochemical, FRET, protein-RNA interaction | hit rate 0.79% among 97,000 | P05866 | Rev peptide-RRE RNA binding | inhibition, % at 8 µM;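 active means inhibition above the screen-wide mean plus 3 SD, cut at about 35% in these data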;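 further: 0% = median DMSO wells and 100% = median Neomycin B control wells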
# Target sequence (P05866 whole entry, looked up): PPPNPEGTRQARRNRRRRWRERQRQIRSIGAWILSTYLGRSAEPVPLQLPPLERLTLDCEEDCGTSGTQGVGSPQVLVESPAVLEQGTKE
#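 Test system: Cy5-tagged RRE RNA duplex with fluorescein-tagged Rev peptide; Probe or stimulus: labelled Rev peptide; Schedule: 5 min preincubation and 15 min binding, 25 °C; Signal: FRET fluorescence readout; Evaluation: % inhibition from 671/540 nm acceptor-to-donor ratio, scaled between controls; Control set: DMSO and neomycin B.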
# Active calls of the source: *; / = no result given; [ ] = remark or other dose. Most compounds without a hit are left out; they make up all but 27% or so of the library.
SMILES,CYP2C9 inhib,CYP2C19 activ,CYP2C19 inh,Cav3 T inh,CYP2C9 activ,Rev-RRE block
O=C(NCCNC(=O)C(c1ccccc1)c1ccccc1)c1ccco1,51*,0.3,66*,0.4,0.5,2
Cc1cc(C)c(OCCCCNCc2ccccc2)c(Cl)c1,22,0.6,43,-1.1,0.8,3
CCN(C(=O)Cc1ccc(Br)cc1)C1CCCCC1,37,0.8,22,-4.4*,0.6,7
Cc1nn(-c2ccccc2)c2sc(C(=O)NC3CCCCC3)cc12,70*,0.8,23,0.46,0.3,6
Cn1c(=O)[nH]c(=O)c2c1nc(NCCCn1ccnc1)n2Cc1ccccc1,96*,0.2,80*,/,0,6
O=C(COc1ccc(CO)cc1)Nc1ccc(F)cc1,30,0.5,52*,-0.086,0.7,11
Cc1occc1C(=O)Nc1sc2c(c1C(N)=O)CCC(C(C)(C)C)C2 (stereo unspecified),58*,0.9,7,-0.54,0.4,21
Oc1ccc(N2CCN(c3ncnc4sc5c(c34)CCC5)CC2)cc1,-4,0.9,12,-0.57,1,-4
Cc1nc(-c2ccccc2)sc1-c1nc(-c2cccnc2)ncc1S(=O)(=O)c1ccccc1,77*,0.5,45,-5*,0.2,-3
Cc1ccc(Nc2nc(C3CC3)cs2)cc1,26,0.8,20,/,0.7,/
Cc1nc2ccc(NS(=O)(=O)c3c(C)c(C)cc(C)c3C)cc2s1,74*,0.7,35,-2,0.3,0
CCOC(=O)CSc1nnc(CNC(=O)c2ccc(S(=O)(=O)N3CCCC3)cc2)n1C,2,0.8,16,/,1,5
COc1ccc(S(=O)(=O)N2CCCC2C(=O)Nc2ccc(C)cc2)cc1 (stereo unspecified),54*,0.2,76*,0.35,0.5,0
Cc1ccc(-n2ncc(C(=O)N3CCc4ccccc4C3)c2NC(=O)c2ccco2)cc1C,/,/,/,0.25,/,9
CC(CCc1ccccc1)NC(=O)CSc1nc(N)cc(N)n1 (stereo unspecified),22,0.4,56*,-0.65,0.8,4
Cc1ccc(SCC(=O)Nc2cccc(C(=O)NC(C)(C)C)c2)cc1,58*,0.7,27,-1.4,0.4,6
CC(C)OC(=O)CSc1nnc(-c2ccc(O)cc2)n1Cc1ccccc1,37,0.4,64*,-1.3,0.6,1
Cc1ccc(CNC(=O)CC2C(=O)Nc3c2c(=O)n(C)c(=O)n3Cc2ccccc2)cc1 (stereo unspecified),22,1,0,-0.32,0.8,3
O=C(c1ccccc1)[C@H]1[C@H](c2ccccc2)[C@@]2(N=C(c3ccccc3)OC2=O)C2c3ccccc3C=NN21 (stereo partly specified),14,0.8,22,-1.7,0.9,0
COC(=O)c1sc(N)c(C(=O)OC)c1CSc1nc2sc3c(c2c(=O)n1C)CCC3,/,/,/,1,/,0
CN(C)S(=O)(=O)c1cccc(NC(=O)Cn2cnc3ccccc3c2=O)c1,84*,0.6,43,-2.4,0.2,2
O=C(Nc1ccccc1)c1cc(N2CCOCC2)nc2ccccc12,51*,0.8,20,0.4,0.5,2
CCN(CC)c1ccc(/C=C(/C#N)c2nc3ccccc3[nH]2)c(OC(C)C)c1,74*,0.5,48,-3.5*,0.3,136*[fluorescence artefact?]
Cc1cccc(N(CC(=O)NCCC2=CCCCC2)S(C)(=O)=O)c1C,95*,0.4,56*,-1.5,0,10
COc1ccc2c(c1)cc(C(=O)O)n2C,-16,1.1,-10,-0.053,1.2,3
SMILES,CYP2C9 inhib,CYP2C19 activ,CYP2C19 inh,Cav3 T inh,CYP2C9 activ,Rev-RRE block
O=C1C(Cl)=C(N2CCCCCC2)C(=O)N1c1ccccc1,18,0.7,29,-1,0.8,7
O=C(Nc1cccc(Cl)c1)N1CCN(C/C=C/c2ccccc2)CC1,62*,0.6,42,-6*,0.4,/
CCCc1cc(-c2[nH]ncc2-c2ccc3c(c2)OCCCO3)c(O)cc1O,100*,0,100*,-0.64,0,13
Nc1c(Cl)cc(Cl)cc1C(=O)OCC(=O)NC1CC1,-113,0.6,41,-2.6,2.1*,1
CCO[C@H]1OC(C(=O)N2CCOCC2)=C[C@@H](C2CC2)[C@@H]1CCCO,/,/,/,0.3,/,/
CCC(=O)N1CCN(c2ccccc2NC(=O)COc2cccc(C)c2)CC1,58*,0.6,40,-2.2,0.4,1
CCc1nc(N2CCN(C(=O)c3ccco3)CC2)c2oc3ccccc3c2n1,92*,0.1,95*,-4.1,0.1,4
CC(C)COC(=O)NCCOC(=O)Nc1cccc(Cl)c1,80*,0,95*,-5.7*,0.2,16
Cc1c(C(=O)N2CCOCC2)[nH]c2c1C(=O)CC(c1ccccc1Cl)C2 (stereo unspecified),-24,1.1,-8,-0.73,1.2,16
COC(=O)CCc1c(C)[nH]c(C(=O)OCc2ccccc2)c1C,36,0.4,62*,-3.2,0.6,5
CC(C)=C1C2CCC1C1C(=O)N(c3nc(-c4ccc(F)cc4)c(C)s3)C(=O)C21 (stereo unspecified),-74,0.8,24,-0.0092,1.7,10
O=C(CN(c1ccc(Cl)c(Cl)c1)S(=O)(=O)c1ccccc1)N1CCc2ccccc2C1,50*,0.1,89*,-5.4*,0.5,10
CCOc1ccccc1-n1c(COc2ccc(C)cc2)nnc1SCC(N)=O,17,0.7,27,0.0079,0.8,4
Cc1oc(C(=O)O)cc1COc1cccc2cccnc12,-16,1,0,-0.06,1.2,6
CCC(CCC(=O)Nc1ccn(-c2ccccc2)n1)C(=O)O (stereo unspecified),-21,1.2,-22,0.00051,1.2,/
O=C1NC(c2ccccc2)(C(F)(F)F)SC2=CCCCCN12 (stereo unspecified),/,/,/,-0.13,/,/
N#CCSc1nnc(COc2ccc3ccccc3c2)o1,10,0.4,57*,-0.66,0.9,10
CCOC(=O)CCc1cnccc1-c1cccc(OC)c1O,/,/,/,-0.18,/,/
O=C(O)CN(Cc1ccccc1)S(=O)(=O)c1ccc(F)cc1,47,1.2,-15,-0.6,0.5,8
CCOc1ccccc1NS(=O)(=O)c1ccc(OC)c(OC)c1,/,/,/,0.032,/,-3

# Compound activity: PubChem, several laboratories
